Shown are actives, neighbours in structure and some others; about 3.4% of the full set was active somewhere.
rRNA inh HTS: reduced GFP signal of wild-type E. coli, primary screen, bacterial rRNA inhibitor project, GFP/RFP fluorescence, OD600, single point. E. coli WT GFP vs humanized-ribosome RFP mutants, 24 h; stronger effect = lower value; DMSO median 0, no signal -100. GFP signal change (wild-type ribosome), % (concentration not given with the values). 1.6% of 350,000 active. AID 720706, 2013;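 active = significant combined selectivity score with lowered wild-type GFP, culture density cut under 30%, mutant RFP and density less affected; inactive = any of these conditions unmet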
MLL AF4-AF9 inh: inhibitors of AF4 peptide binding to AF9, primary screen, biochemical, AlphaScreen, biotin-AF4 peptide, FLAG-AF9, single point; Protein AF-9 (Homo sapiens), P42568; inhibition, % at 10 µM; 0.47% of 350,000 active;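 active = every replicate reaching a set inhibition limit, whatever the replicate mean, cut at about 25% in these data; inconclusive = mean inhibition reaches that limit but some replicates miss it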
ERAP1 HTS inh: human ERAP1 aminopeptidase inhibitors, primary screen, biochemical, single point, plate reader | Endoplasmic reticulum aminopeptidase 1 (Homo sapiens), Q9NZ08 | recombinant ERAP1, Leu-AMC fluorescence, 60 min | inhibition, % at 10.7 µM | 0.15% of 340,000 active;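 active = mean replicate inhibition of at least 30%, or all replicates individually reaching that 30% level; inactive = mean below 30% and not every replicate reaching it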
SIRT5 inh: SIRT5 desuccinylase inhibitors, primary screen, biochemical, fluorescence imaging, single point, set 5; NAD-dependent protein deacylase sirtuin-5, mitochondrial (Homo sapiens), Q9NXA8; Purified SirT5, succinyl-peptide AMC, trypsin-coupled fluorescence; inhibition, % at 15 µM; 1.1% of 330,000 active; in the data active = inhibition above about 15%; inconclusive = no clear call, values can overlap the other calls
S100A4 inh HTS: inhibitors of S100A4-myosin IIA peptide binding, primary screen, biochemical, fluorescence polarization, TAMRA-MyoIIA peptide | Protein S100-A4 (Homo sapiens), P26447 | inhibition, % at 10.7 µM | 0.14% of 360,000 active | AID 652163, 2013;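 active = mean inhibition of at least 70% across replicates, with every replicate also reaching that level; inconclusive = mean inhibition reaches 70% but some replicates fall short; inactive = mean inhibition below 70%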
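System – human S100A4 monomer protein, biochemical binding assay · Buffer or medium – Calcium-containing HEPES buffer, pH 7.2 · Timing – 5 min between mix addition and reading · Also added – TAMRA-labelled myosin IIA heavy-chain peptide probe, 5 nM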
E-sel inducer: E-selectin induction in HUVECs, primary screen, imaging, HUVEC, immunofluorescence imaging, single point | 0.37% of 260,000 active | P16581 | activation, % at 7.58 µM | normalized: neutral wells 0, TNF-alpha wells 100;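 active = mean E-selectin-positive cell signal at least 10% of the positive control, reached in at least 60% of replicates, without over 20% cell loss; inconclusive = no rule given, readout overlaps actives, possibly toxicity-flagged; inactive = the rest, including those meeting only one limit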
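Assay system: HUVEC primary endothelial cells. Input: 3,000 HUVEC seeded per well. Doses: one compound dose added by pin transfer. Read-out basis: % PE-positive cells. Benchmarks: TNF-alpha high, DMSO low. Detection: immunofluorescence imaging. Buffer or medium: EGM-2, gelatin.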
AID977621: growth inhibition of wild-type GFP E. coli, dose response, H69 mutant RFP, cherry-pick | shares compounds with rRNA inh HTS | E. coli wild-type GFP strain growth, fluorescence, 24 h | activity change, negative = inhibition at 50 µM | 1,900 tested, under 10 active | AID 977621, 2014;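 active = Wild-type ribosome reporter drop at least double the humanized mutant ribosome reporter drop, growth loss under a set limit; inconclusive = no clear call, values can overlap the other calls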;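 note: wild-type GFP and H69 mutant RFP strains grown together 50/50 in each well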
AID977628: E. coli growth inhibition, wild-type GFP versus h24 humanized RFP strain, dose response, h24 mutant RFP vs wild-type GFP, cherry-pick; shares compounds with rRNA inh HTS; E. coli WT GFP strain growth, fluorescence, 24 h; activity change, negative = inhibition at 50 µM; 1,900 tested, under 10 active; AID 977628, 2014;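 active = compound lowering the normal-ribosome reporter at least twice as much as the humanized-ribosome reporter, growth loss under a set limit; inconclusive = no clear call, values can overlap the other calls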;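 note: wild-type GFP and h24 humanized RFP strains co-cultured 1 to 1 per well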
Each line names hits and unclear results; the compound was inactive in the other large screens (follow-up assays come after a bar, where shown).

Cc1ccccc1NCc1ccc([N+](=O)[O-])s1	rRNA inh HTS -33.5 | AID977628 inactive
COc1ccc(C#Cc2ccc([C@@H]3[C@H]4CN(C(=O)c5ccncc5)CC(=O)N4[C@H]3CO)cc2)cc1	none
COc1cc(-c2noc(C)c2/C=C/c2cccc([N+](=O)[O-])c2)cc(OC)c1OC	none
COc1cc(OC)c(NS(=O)(=O)c2cccc(C(=O)OCC(=O)NCC3CCCO3)c2)cc1Cl (centres undefined)	rRNA inh HTS -22.6 (no result: E-sel inducer) | AID977621 inactive | AID977628 inactive
C[C@@H]1CN([C@H](C)CO)S(=O)(=O)c2ccc(-c3ccccc3)cc2O[C@H]1CN(C)C(=O)Cc1ccccc1	none
CCOc1ccc(C(C)=O)cc1CN1C(=O)NC2(CCCCCCC2)C1=O	rRNA inh HTS -40.0 | AID977621 inactive | AID977628 inactive
CCN(CC)CCNC(=O)c1cc2cc3ccc(OC)cc3nc2o1	rRNA inh HTS -18.9 | AID977621 inactive | AID977628 inconclusive
C[C@@H]1CN([C@@H](C)CO)C(=O)Cc2cc(NS(=O)(=O)c3cccs3)ccc2O[C@@H]1CN(C)S(=O)(=O)c1ccc(Cl)cc1	none
C[C@H]1CN([C@@H](C)CO)C(=O)c2cc(NC(=O)Nc3ccc4c(c3)OCO4)ccc2O[C@H]1CN(C)C	none
C[C@H]1CN(C)C(=O)c2cc([N+](=O)[O-])ccc2O[C@H]1CN(C)C(=O)OC(C)(C)C	none (no result: MLL AF4-AF9 inh, ERAP1 HTS inh, SIRT5 inh, S100A4 inh HTS, E-sel inducer)
Cc1noc2ncnc(SCc3ccc(C(F)(F)F)cc3)c12	rRNA inh HTS -21 (no result: ERAP1 HTS inh, E-sel inducer) | AID977621 inactive | AID977628 inconclusive
O=C(Cc1cccc(NC(=O)C2CCN(C(=O)C3CCCCC3)CC2)c1)Nc1cccc(C(=O)N2CCCC2)c1	rRNA inh HTS -21.5 (no result: SIRT5 inh) | AID977621 inactive
C#CC[N+]1(CC#Cc2ccc(C)cc2)CCCCC1	none (no result: E-sel inducer)
O=C(Nc1ccc2c(c1)OCCO2)C1C(c2ccccc2)=Nc2ccccc2N1C(=O)c1cccnc1 (centres undefined)	rRNA inh HTS -8.2 (no result: SIRT5 inh) | AID977621 inactive | AID977628 inconclusive
C[C@@H]1CN([C@H](C)CO)C(=O)c2cc(-c3ccccc3)cnc2O[C@@H]1CN(C)C(=O)Nc1ccccc1F	none
O=C(Nc1ccc(-c2nnc3n2CCCCC3)cc1)c1cc2ccccc2o1	rRNA inh HTS -20 (no result: E-sel inducer) | AID977621 inactive | AID977628 inactive
O=C(C[C@H]1CC[C@@H](NC(=O)Cc2ccccn2)[C@@H](CO)O1)NCCc1ccncc1	none
O=C1N[C@@H](Cc2ccccc2)COC(=O)[C@H](Cc2ccc(F)cc2)C/C=C\C[C@H]1CC(=O)N(CCO)Cc1ccccc1	rRNA inh HTS -18.8 (no result: ERAP1 HTS inh, E-sel inducer) | AID977628 inconclusive
C[C@H]1CN([C@@H](C)CO)C(=O)c2cc(NS(=O)(=O)c3cccs3)ccc2O[C@@H]1CN(C)C(=O)Nc1ccc2c(c1)OCO2	none
C/C=C/c1ccc2c(c1)[C@@H]1[C@@H](CCN1S(=O)(=O)c1ccccc1OC)[C@H](CO)N2C	rRNA inh HTS -21 (no result: MLL AF4-AF9 inh, ERAP1 HTS inh, SIRT5 inh, S100A4 inh HTS, E-sel inducer) | AID977628 inconclusive
CO[C@@H]1CN(C)C(=O)c2ccc(NC(=O)C3CCC3)cc2OC[C@H](C)N(Cc2ccncc2)C[C@@H]1C	none
COc1ccc(-n2ccnc2SCC(=O)NCc2ccccc2)c(OC)c1	rRNA inh HTS -24.9 | AID977621 inactive
COc1ccc(OC)c(Nc2nc(N)c([N+](=O)[O-])c(N3CCOCC3)n2)c1	rRNA inh HTS -31.0 (no result: E-sel inducer) | AID977621 inconclusive

Compound activity deposited in PubChem by Broad Institute.
